The values that follow come from ChEMBL document CHEMBL1149158, “Combination of paclitaxel and nitric oxide as a novel treatment for the reduction of restenosis” (J Med Chem, 2004).

A short description of experiment [1]: Stent coated compound was evaluated for mercury displaceable NO after sterilization (Electron-Beam Radiation). Format: functional.
Experiment [2] can be described thus: Stent coated compound was evaluated for mercury displaceable NO before sterilization (Electron-Beam Radiation). The format is functional.
The species named for experiment [3] is Oryctolagus cuniculus. In words: In vitro antiplatelet aggregatory effect in rabbit platelet rich plasma (PRP). Format: functional. An outline of the steps: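 Rabbit blood collected 10:1 into 3.8% trisodium citrate pH 6.5, spun 180g 15 min at 21 °C to give PRP. PRP preincubated 2 min at 37 °C with compound (500× ethanol stock), then aggregation induced with ADP (5–10 μM) and followed in an aggregometer; percent inhibition calculated relative to maximum aggregation amplitude.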

For experiment [4], the species on record is Homo sapiens. Description: (§1) In vitro antiproliferative effect on cultured human coronary artery smooth muscle cells (hCASMC). Format: functional. An outline of the steps: (§2)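 Human coronary artery smooth muscle cells seeded at 3×10^4 per well in SmGM2 growth medium; compound added from 1000× ethanol stock 3-4 h after seeding, ethanol vehicle controls, n = 4 per point. After 68-72 h cells trypsinized and viable (Trypan Blue negative) cells counted by hemacytometer; mean ± SD.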

In experiment [5] the test system is Oryctolagus cuniculus. Description: In vivo nitric oxide(NO) release was determined by the coated stent compound in rabbit iliac at 6 hrs; value expressed as mercury displaceable nitric oxide. Format: functional. An outline of the steps: (§3)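 Coated stent deployed in rabbit iliac artery, position confirmed by angiography; 6 h later animal euthanized with 120 mg/kg iv sodium pentobarbital, stent recovered from the artery and nitrosothiol/NO content measured by chemiluminescence; retained content expressed relative to original load.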

Experiment [6] has as its system Oryctolagus cuniculus. Description: In vivo nitric oxide(NO) release was determined by the coated stent compound in rabbit iliac at 6 hrs; value expressed as percent remaining nitric oxide. The format is functional. An outline of the steps:
as §3

For experiment [7], the system named is Oryctolagus cuniculus. Description: In vivo nitric oxide(NO) release was determined by the coated stent compound in rabbit iliac at 0 h; value expressed as mercury displaceable nitric oxide. Format: functional.
Experiment [8] is filed under the species Oryctolagus cuniculus. Description: Compound was evaluated to determine the stenosis in Rabbit Iliac Arteries value expressed as difference from polymer coated stents. Format: functional.
Experiment [9] is filed under the species Oryctolagus cuniculus. In words: Compound was evaluated to determine the stenosis in Rabbit Iliac Arteries value expressed as net effect of NO over paclitaxel coated stents. The format is functional.
Experiment [10] is filed under the species Oryctolagus cuniculus. Description: Compound was evaluated to determine the stenosis in Rabbit Iliac Arteries. The format is functional.
Experiment [11] is filed under the species Oryctolagus cuniculus. In words: Compound was evaluated to determine the stenosis in Rabbit Iliac Arteries value expressed as difference from bare stents. The format is functional.
Experiment [12] relates to Coronary artery smooth muscle cell line. Described as §1. Format: functional, cell-based. An outline of the steps:
as §2

`CC(=O)O[C@H]1C(=O)[C@@]2(C)C([C@H](OC(=O)c3ccccc3)[C@]3(O)C[C@H](OC(=O)[C@H](O)[C@@H](NC(=O)c4ccccc4)c4ccccc4)C(C)=C1C3(C)C)[C@]1(OC(C)=O)CO[C@@H]1C[C@@H]2OC(=O)CC(C)(C)SN=O` (some centres not stated) [listing 1 of 2 here]: the Activity in [1] was determined as 316 nM stent-1; in experiment [2] it was 349 nM stent-1.

On to `CC(=O)O[C@H]1C(=O)[C@@]2(C)C([C@H](OC(=O)c3ccccc3)[C@]3(O)C[C@H](OC(=O)[C@H](O)[C@@H](NC(=O)c4ccccc4)c4ccccc4)C(C)=C1C3(C)C)[C@]1(OC(C)=O)CO[C@@H]1C[C@@H]2OC(=O)CC(C)(C)SN=O.CN(C)C(=O)CC1(SN=O)C2CC3CC(C2)CC1C3` (some centres not stated) [listing 1 of 2 here], for which the Activity in experiment [1] worked out at 746 nM stent-1; in experiment [2] it was 733 nM stent-1.

A word on the IC50: it is the concentration that gives 50% inhibition. In the case of `CC(=O)O[C@H]1C(=O)[C@@]2(C)C([C@H](OC(=O)c3ccccc3)[C@]3(O)C[C@H](OC(=O)[C@H](O)[C@@H](NC(=O)c4ccccc4)c4ccccc4)C(C)=C1C3(C)C)[C@]1(OC(C)=O)CO[C@@H]1C[C@@H]2OC(=O)CC(C)(C)SN=O` (some centres not stated) [listing 2 of 2 here], the figures for the IC50 in experiment [3] and in experiment [4] were 10 µM and roughly 20 nM, respectively. The Activity is 214 nM stent-1 in [5], 65% in [6] and 369 nmol/stent in experiment [7].

As to `CC(=O)O[C@H]1C(=O)[C@@]2(C)C([C@H](OC(=O)c3ccccc3)[C@]3(O)C[C@H](OC(=O)[C@H](O)[C@@H](NC(=O)c4ccccc4)c4ccccc4)C(C)=C1C3(C)C)[C@]1(OC(C)=O)CO[C@@H]1C[C@@H]2OC(=O)CC(C)(C)SN=O.CN(C)C(=O)CC1(SN=O)C2CC3CC(C2)CC1C3` (some centres not stated) [listing 2 of 2 here], the Activity is -41% in experiment [8]; -34% in experiment [9]; 209 nM stent-1 in experiment [5]; -18% in [11]; 31% in experiment [6]; 627 nmol/stent in [7]. Also, the Stenosis in experiment [10] was 15%.

Turning to `CN(C)C(=O)CC1(SN=O)C2CC3CC(C2)CC1C3` (configuration not stated), the Activity is 18 nM stent-1 in [5]; 5% in experiment [6]; 440 nM stent-1 in [1]; 417 nmol/stent in [7]; 436 nM stent-1 in experiment [2]. Also, in [12], the IC50 turned out to be 15000 nM.

`CC(=O)O[C@H]1C(=O)[C@@]2(C)C([C@H](OC(=O)c3ccccc3)[C@]3(O)C[C@H](OC(=O)[C@H](O)[C@@H](NC(=O)c4ccccc4)c4ccccc4)C(C)=C1C3(C)C)[C@]1(OC(C)=O)CO[C@@H]1C[C@@H]2OC(=O)CC(C)(C)S` (some centres not stated) displayed an IC50 in experiment [12] of 20 nM.

With `CC(=O)O[C@H]1C(=O)[C@@]2(C)[C@H]([C@H](OC(=O)c3ccccc3)[C@]3(O)C[C@H](OC(=O)[C@H](O)[C@@H](NC(=O)c4ccccc4)c4ccccc4)C(C)=C1C3(C)C)[C@]1(OC(C)=O)CO[C@@H]1C[C@@H]2O` [PACLITAXEL], the results for the Activity in experiment [8] and in experiment [11] were -11% and 23%, respectively. In experiment [10], this compound yielded a Stenosis of 22.6%. The compound also returned an IC50 in experiment [12] of roughly 1 nM.
